Sampled rows, rich in hits. Any-hit rate of the full collection: about 3%.
M4 PAM: CHRM4 positive allosteric modulation | P08173 | activation, % at 3 µM | 360,000 tested, 0.4% active | CHO-K1 hM4/Gqi5, Fluo-8 calcium fluorescence, ACh EC20; 0% = ACh EC20, 100% = maximal ACh;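 active = activation above its plate's cutoff, the mean activation of sample wells plus 3 SD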
Target sequence (P08173 whole entry, looked up): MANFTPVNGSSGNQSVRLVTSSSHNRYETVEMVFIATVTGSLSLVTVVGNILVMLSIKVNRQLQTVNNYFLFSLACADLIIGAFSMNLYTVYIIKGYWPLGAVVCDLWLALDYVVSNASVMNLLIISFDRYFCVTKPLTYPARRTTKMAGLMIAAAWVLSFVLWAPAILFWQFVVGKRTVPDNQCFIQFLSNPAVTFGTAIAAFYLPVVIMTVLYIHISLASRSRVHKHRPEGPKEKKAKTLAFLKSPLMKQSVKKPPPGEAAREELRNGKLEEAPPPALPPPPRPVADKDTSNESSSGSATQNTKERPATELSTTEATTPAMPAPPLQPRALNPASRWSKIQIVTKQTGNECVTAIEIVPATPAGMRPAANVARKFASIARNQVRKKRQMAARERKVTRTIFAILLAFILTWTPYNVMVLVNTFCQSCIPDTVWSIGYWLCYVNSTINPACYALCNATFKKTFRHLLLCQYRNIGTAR
TAAR1 agonist: human TAAR1 agonism; Q96RJ0; CHO RD-HGA16 TAAR1, Fluo-8 calcium fluorescence; vehicle wells 0%, saturating PEA agonist 100%; activation, % at 3 µM; 360,000 tested, 0.99% active;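 active = activation above the mean activation of all test compounds in the run plus 3 SD, cut at about 38% in these data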
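Test system: RD-HGA16 (CHO) cells co-expressing Gα16 and hTAAR1 / Benchmarks: DMSO vehicle as 0%, PEA at EC100 as 100% / Repeats: no replicates (n 1) / Measure: % activation from peak over basal fluorescence ratio, DMSO-to-PEA scaled / Timing: 17-24 h plating, Fluo-8 75 min 37 °C, 30 min RT / Technique: kinetic Fluo-8 calcium fluorescence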
M4 ag: agonists of human muscarinic M4 receptor (CHRM4); P08173; CHO-K1 hM4/Gqi5, Fluo-8 calcium fluorescence; vehicle 0%, full acetylcholine response 100%; activation, % at 3 µM; 360,000 tested, 0.14% active; AID 624127;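 active = activation above the run mean over all test wells plus 3 SD, cut at about 32% in these data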;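 also: peak over basal fluorescence ratio per well then scaled between controls; 0% = DMSO wells and 100% = acetylcholine at EC100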
M4 antag: antagonists of human muscarinic M4 receptor (CHRM4). inhibition, % at 3 µM. 360,000 tested, 0.73% active. CHO-hM4 cells, ACh EC80, Fluo-8 calcium fluorescence. P08173;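 active = inhibition above its plate's cutoff, the mean inhibition of sample wells plus 3 SD, cut at about 27% in these data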;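 also: 0% = acetylcholine EC80 with DMSO and 100% = DMSO without agonist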
TAAR1 antag: human TAAR1 antagonism | Q96RJ0 | AID 624466 | 360,000 tested, 1.5% active | inhibition, % at 3 µM | CHO RD-HGA16 TAAR1, Fluo-8 calcium fluorescence, antagonist;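 active = inhibition above a per-plate cutoff, the mean inhibition of test compounds on that plate plus 3 SD, cut at about 49% in these data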;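 also: 0% = DMSO plus EC80 beta-PEA response and 100% = DMSO alone without agonist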
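Test system: CHO RD-HGA16 cells bearing hTAAR1 | Reagent: β-PEA, EC80 | Compound dosing: 3 µM, single point | Schedule: Dye loading 75 min at 37 °C, then 30 min room temperature | Signal: Calcium fluorescence with Fluo-8 | Evaluation: Percent inhibition of PEA-evoked calcium signal, max/basal emission ratio | Control set: DMSO-only wells and EC80 β-PEA-stimulated wells | Repeats: Singlicate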
Active calls of the source: *; / = no result given.

SMILES	M4 PAM	TAAR1 agonist	M4 ag	M4 antag	TAAR1 antag
COc1ccc(C(=O)N2CCC(C)(C(=O)O)C2)c(OC)c1 (configuration not stated)	1.0	1.5	1.1	-2.1	1.2
CCC(=O)OCCNc1cc(SCCC(=O)OC)c2nonc2c1[N+](=O)[O-]	1.9	1.3	2.0	-5.6	-8.0
Cc1ccc(NC(=O)CCn2cnc3ccccc3c2=O)cc1Cl	-0.1	39.7*	1.3	-6.0	23.2
C[C@H](CO)N1C[C@H](C)[C@H](CN(C)S(=O)(=O)c2cccs2)Oc2ccc(NC(=O)Nc3ccc4c(c3)OCO4)cc2CC1=O	-15.7	1.0	1.3	40.7*	-14.1
CC(C)Oc1ccc(F)cc1-c1cc(C(=O)NCc2ccc(C(F)(F)F)cc2)[nH]n1	-2.7	2.4	4.9	-4.8	54.0*
Cc1sc2ncnc(N/N=C/c3cccc(O)c3)c2c1C	2.5	8.7	3.0	9.8	-2.6
COC(=O)[C@]12C[C@H](CC(=O)N3CCSCC3)C(=O)N(Cc3ccc4c(c3)OCO4)C1=C[C@H](C(C)(C)C)O[C@@H]2C	/	-0.1	/	/	-16.4
CN(c1cccnc1)c1ccc(NC(=O)Cc2c[nH]c3ccccc23)cc1-c1ccc(F)c(F)c1	/	7.0	/	/	23.8
CN1CCN(c2ccccc2NC(=O)c2ccc(-c3cccc([N+](=O)[O-])c3)o2)CC1	-4.2	7.1	6.6	1.2	27.4
COc1ccc(-c2ncn(CCc3ccccc3OC)c2C(C)C)cc1	/	15.2	/	/	-1.0
CCCCNC(=O)c1nc(C2CCN(S(=O)(=O)c3ccccc3C(F)(F)F)CC2)oc1-c1ccccc1	-8.9	-0.1	0.3	9.8	-3.4
COc1ccc(OC)c(S(=O)(=O)N2CCC(C(=O)NC3CCCC3)CC2)c1	-2.8	0.1	0.3	-1.9	-14.7
O=c1cc(N2CCc3ccccc3C2)[nH]c(=O)n1C1CCCCC1	16.1	2.7	0.5	-3.2	-6.0
O=S(=O)(c1ccccc1)N1CCN(S(=O)(=O)c2ccccc2)c2ccccc21	8.3	0.2	0.3	-13.5	16.6
O=C(Nc1nc(-c2ccccc2Cl)cs1)c1cccnc1	-4.4	41.2*	16.4	-3.4	8.5
CCCCN(C=O)c1c(CC)nc2c(OCc3cccc(Cl)c3)cccn12	1.3	-2.9	3.0	-13.8	-33.2
Cc1ccc(Oc2cccc3c2S(=O)(=O)N([C@H](C)c2ccccc2)C[C@@H](COCc2ccccc2)O3)cc1	/	3.5	/	/	-3.9
Cc1cc(NC(=O)c2cc([N+](=O)[O-])cc([N+](=O)[O-])c2)no1	14.6*	0.9	2.0	2.5	-29.1
c1ccc(CNc2nc(-c3ccccn3)nc3ccccc23)cc1	10.3	3.5	9.1	-7.1	-4.8
COc1ccc(-c2cc(C(=O)N3CCN(c4ncccn4)CC3)c3ccccc3n2)cc1OC	-5.2	13.2	20.2	21.4	57.3*
C[C@@H]1CN([C@@H](C)CO)C(=O)CCCn2cc(nn2)CO[C@H]1CN(C)C(=O)Nc1cccc(F)c1	/	0.2	/	/	3.3
C#CCNC(=O)C[C@@H]1C[C@@]2(C(=O)OCC)CCC=C2N(Cc2ccco2)C1=O	28.1*	3.1	1.4	-10.5	4.9
CC(=O)c1c[nH]c(C(=O)NCC2CCCO2)c1 (configuration not stated)	2.6	7.2	0.4	0.6	2.0
CCCCc1c(-c2cccc(F)c2)ncn1CCc1ccccc1OC	-9.6	19.2	3.6	8.1	34.4
CCc1nc2ccc(C(=O)N3CCN(C(=O)c4ccco4)CC3)cn2c1N(CC)Cc1cccc(Br)c1	-6.7	-0.1	3.8	-15.4	-35.8
SMILES	M4 PAM	TAAR1 agonist	M4 ag	M4 antag	TAAR1 antag
COc1ccc(-c2cn(Cc3ccc4c(c3)C(=O)c3ccccc3C4=O)nn2)cc1	-0.9	8.3	1.1	-3.1	7.0
C[C@H]1CN([C@@H](C)CO)C(=O)CCCn2cc(nn2)CO[C@@H]1CN(C)C(=O)c1ccc2ccn(C)c2c1	/	-0.1	/	/	10.8
CCn1c(C)c(C)c2cc(C(=O)NCCc3ccco3)ccc21	18.2*	-1.4	0.9	0.8	-15.6
O=C(c1ccc([N+](=O)[O-])cc1[N+](=O)[O-])n1cnc2ccccc21	-12.9	16.4	18.1	-8.7	51.6*
CCC(C)Nc1nc(-c2ccccn2)nc2ccccc12 (configuration not stated)	22.0*	-1.1	8.9	-17.5	5.4
C=C(C)CSc1nnc(-c2ccc(OC)c(OC)c2)n1N	30.5*	2.0	1.3	-5.0	-2.4
Cc1cc2n(n1)C(c1ccc(O)cc1)Nc1ccccc1-2 (configuration not stated)	30.3*	0.2	1.0	13.2	11.3
Cc1cccc(C)c1NC(=O)C(c1ccnc2ccccc12)N1CCN(C)CC1 (configuration not stated)	-1.5	2.5	1.3	11.3	-1.3
Cn1ncc2c(NCCc3ccccc3)nc(Cl)nc21	2.7	37.8*	11.9	-13.2	43.1
CC1(C(=O)NS(=O)(=O)C2CC2)CCCN(C(=O)c2cccc(OC(F)(F)F)c2)C1 (configuration not stated)	3.2	3.2	1.2	-20.0	-7.2
CCOC(=O)c1ccc(-n2cccc2/C=C2\NC(=O)NC2=O)cc1	-4.8	16.3	25.6	-1.6	50.5*
CCN(CC)CCOC(=O)C1c2ccccc2Oc2ccccc21	-33.3	/	0.9	98.1*	/
CC(=O)Nc1cccc(NC(=O)c2cc(-c3cccnc3)nc3ccc(Br)cc23)c1	-12.2	21.3	27.3	31.4*	62.0*
Cc1cc2cc(CNC(=O)c3ccc(S(=O)(=O)N4CCOCC4)cc3)ccc2n1C	-15.5	0.9	2.1	39.2*	3.1
CC1CCCN(c2cccc3c2S(=O)(=O)N(Cc2cccc(Cl)c2)[C@@H](C)[C@H](c2ccccc2)O3)C1 (some centres not stated)	/	1.9	/	/	-2.0
CCn1c(C)c(C(C)=O)c(N2CCN(C(c3ccccc3)c3ccccc3)CC2)nc1=S	-20.4	15.4	10.6	29.3*	50.3*
COCCN(C(=O)COC(=O)c1nc(Cl)ccc1Cl)c1c(N)n(Cc2ccccc2)c(=O)[nH]c1=O	-5.7	1.4	-0.1	26.9*	-10.9
O=C(NCCc1c[nH]c2ccccc12)c1[nH]c(C(F)(F)F)nc1-c1ccccc1	-11.9	14.6	5.1	9.2	-4.7
O=C(CCC(=O)N1CCSc2ccccc21)Nc1ccc(F)cc1	-5.0	6.9	9.2	-2.4	19.9
O=C(NC1CCCCC1)C1c2ccccc2OCC(=O)N1CCc1ccccc1 (configuration not stated)	6.0	0.0	-0.2	-0.4	-1.3
CCC(C)(C)NC(=O)C(c1ccc(F)cc1)N(Cc1ccccc1)C(=O)c1cnccn1 (configuration not stated)	4.1	0.1	1.7	-0.9	-9.8
Cc1ccc(C(=O)Oc2cc(N)n(S(=O)(=O)c3ccc(F)cc3)n2)cc1	0.4	6.7	-1.9	-5.3	-35.0
CC(=O)Nc1c(O)nc(SCC(=O)Nc2cccc(C)c2)[nH]c1=O	41.6*	0.1	2.1	-3.1	-8.6
Cc1cc(/C=N/n2cnnc2)c(C)n1-c1ccc(OCc2ccc(Cl)cc2)cc1	-11.9	14.9	5.1	30.2*	47.4

High-throughput results deposited in PubChem BioAssay by The Scripps Research Institute Molecular Screening Center.
